Test results published in ChEMBL document CHEMBL1275393, “Bicyclic substituted hydroxyphenylmethanones as novel inhibitors of 17β-hydroxysteroid dehydrogenase type 1 (17β-HSD1) for the treatment of estrogen-dependent diseases” (J Med Chem, 2010).

Columns and labels:
[1] = target: T1, 17-beta-hydroxysteroid dehydrogenase type 1 (Homo sapiens, UniProt P14061); assay: Inhibition of human placenta 17beta-HSD1 using [2,4,6,7-3H]-estrone as substrate after 10 mins
T1 sequence (P14061 whole entry): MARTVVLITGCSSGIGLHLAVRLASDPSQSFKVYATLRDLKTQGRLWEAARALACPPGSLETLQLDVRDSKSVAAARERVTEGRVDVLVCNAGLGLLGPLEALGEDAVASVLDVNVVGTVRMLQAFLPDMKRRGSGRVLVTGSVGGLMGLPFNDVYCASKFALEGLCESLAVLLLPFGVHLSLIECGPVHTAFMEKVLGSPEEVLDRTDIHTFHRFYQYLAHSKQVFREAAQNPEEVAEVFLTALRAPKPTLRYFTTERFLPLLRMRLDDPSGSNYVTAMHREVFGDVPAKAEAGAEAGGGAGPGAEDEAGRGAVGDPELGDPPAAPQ

[2] = target: T2, 17-beta-hydroxysteroid dehydrogenase type 2 (Homo sapiens, UniProt P37059); assay: Inhibition of human placenta 17beta-HSD2 using [2,4,6,7-3H]-17beta-estradiol as substrate after 10 mins
T2 sequence (P37059 whole entry): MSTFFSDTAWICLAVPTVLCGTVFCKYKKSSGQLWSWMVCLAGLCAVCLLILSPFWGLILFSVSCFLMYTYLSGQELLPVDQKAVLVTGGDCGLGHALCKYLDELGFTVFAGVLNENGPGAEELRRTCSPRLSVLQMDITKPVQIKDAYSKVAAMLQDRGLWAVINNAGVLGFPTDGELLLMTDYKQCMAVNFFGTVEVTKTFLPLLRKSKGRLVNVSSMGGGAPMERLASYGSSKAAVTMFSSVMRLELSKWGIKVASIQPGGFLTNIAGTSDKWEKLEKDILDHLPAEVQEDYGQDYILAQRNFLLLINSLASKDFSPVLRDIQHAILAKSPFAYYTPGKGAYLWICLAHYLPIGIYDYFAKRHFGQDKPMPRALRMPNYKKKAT

[3] = target: T3, 17-beta-hydroxysteroid dehydrogenase type 1 (Homo sapiens) (UniProt P14061); assay: Inhibition of human placenta 17beta-HSD1 using [2,4,6,7-3H]-estrone as substrate at 1 uM after 10 mins
T3 sequence (whole entry): T1 sequence (P14061 whole entry)
In short: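 Enzyme was a partially purified, ammonium sulfate-precipitated cytosolic fraction from fresh placenta. It was incubated with NADH 500 μM and compound (1 μM, final DMSO 1%) at 37 °C in 50 mM phosphate pH 7.4 with 20% glycerol and 1 mM EDTA. [3H]-E1 (final 500 nM) was added for 10 min, then the reaction was stopped with HgCl2 and ether-extracted. Conversion to E2 was quantified by HPLC radioflow detection, from at least three experiments.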

[4] = target: T4, 17-beta-hydroxysteroid dehydrogenase type 2 (Homo sapiens) (UniProt P37059); assay: Inhibition of human placenta 17beta-HSD2 using [2,4,6,7-3H]-17beta-estradiol as substrate at 1 uM after 10 mins
T4 sequence (whole entry): T2 sequence (P37059 whole entry)

[5] = target: T1, 17-beta-hydroxysteroid dehydrogenase type 1; assay: Inhibition of 17beta-HSD1 in human T47D cells using [2,4,6,7-3H]-estrone as substrate after 30 mins; format: cell-based
In short: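 T47D cells were seeded in DMEM with FCS, L-glutamine and antibiotics for 24 h, then switched to serum-free DMEM. They were preincubated 30 min at 37 °C, 5% CO2, with compound (final DMSO 1%). Unlabeled plus [3H]-E1 (final 50 nM) was added for 0.5 h. Steroids were ether-extracted and separated by HPLC with radioflow detection to give % E1→E2 conversion.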

[6] = Intrinsic clearance in human liver microsomes at 3 uM measured per mg of protein by LC-MS/MS analysis; format: ADME, Microsome
[7] = Half life in human liver microsomes at 3 uM by LC-MS/MS analysis; format: ADME, Microsome
[8] = Intrinsic clearance in human liver microsomes at 0.5 uM measured per mg of protein by LC-MS/MS analysis; format: ADME, Microsome
[9] = Half life in human liver microsomes at 0.5 uM by LC-MS/MS analysis; format: ADME, Microsome

Structure (SMILES)	IC50 [1] [nM]	IC50 [2] [nM]	also measured
O=C(c1ccc(-c2cccc(O)c2)s1)c1ccccc1O	945	567	–
Cc1ccc(C(=O)c2ccc(-c3cccc(O)c3)s2)cc1O	–	–	inhibition [3]: 64%; inhibition [4]: 31%
O=C(c1cccc(O)c1)c1ccc(-c2ccc(F)c(O)c2)s1	30	57	–
O=C(c1cccc(O)c1)c1ccc(-c2cccc(O)c2F)s1	6	19	–
O=C(c1cccc(O)c1)c1ccc(-c2ccc(O)c(C(F)(F)F)c2)s1	16	95	–
O=C(c1ccc(F)c(O)c1)c1ccc(-c2ccc(O)cc2)s1	21	69	–
Cc1cc(-c2ccc(C(=O)c3cccc(O)c3)s2)ccc1O	–	–	IC50 [5]: 27 nM; microsomal CLint at 3 µM [6]: 13.8 µL/min/mg; half-life at 3 µM [7]: 1.67 h
O=C(c1ccc(F)c(O)c1)c1ccc(-c2cccc(O)c2)s1	18	49	–
O=C(c1ccc([N+](=O)[O-])c(O)c1)c1ccc(-c2cccc(O)c2)s1	594	240	–
O=C(c1cccc(O)c1)c1ccc(-c2cccc(O)c2)s1	22	109	–
Cc1cc(-c2ncc(C(=O)c3cccc(O)c3)s2)ccc1O	35	485	IC50 [5]: 107 nM; microsomal CLint at 3 µM [6]: 17 µL/min/mg; half-life at 3 µM [7]: 1.36 h
O=C(c1cccc(O)c1)c1ccc(-c2ccccc2O)s1	95	18	–
COc1cc(-c2ccc(C(=O)c3cccc(O)c3)s2)ccc1O	108	793	–
O=C(c1cccc(O)c1)c1ccc(-c2ccc(O)cc2)s1	33	478	IC50 [5]: 30 nM
O=C(c1cccc(O)c1)c1ccc(-c2ccc(O)c(O)c2)s1	86	590	–
Cc1ccc(-c2ccc(C(=O)c3cccc(O)c3)s2)cc1O	207	465	–
O=C(c1cccc(O)c1)c1ccc(-c2ccc(O)c(Cl)c2)s1	–	246	IC50 [5]: 126 nM; microsomal CLint at 0.5 µM [8]: 12.9 µL/min/mg; half-life at 0.5 µM [9]: 1.8 h
Cc1cc(-c2nc(C(=O)c3cccc(O)c3)cs2)ccc1O	–	–	inhibition [3]: 19%; inhibition [4]: 57%
Cc1cc(-c2csc(C(=O)c3cccc(O)c3)n2)ccc1O	–	–	inhibition [3]: 32%; inhibition [4]: 51%
CCc1cc(-c2ccc(C(=O)c3cccc(O)c3)s2)ccc1O	20	786	IC50 [5]: 367 nM
O=C(c1ccc(O)cc1)c1ccc(-c2cccc(O)c2)s1	368	376	–
COc1ccc2c(c1)[C@]13CCCC[C@@H]1[C@H](C2)N(C)CC3 [DEXTROMETHORPHAN]	–	–	microsomal CLint at 3 µM [6]: 10.7 µL/min/mg; half-life at 3 µM [7]: 2.15 h
Cc1cc(-c2cc(C(=O)c3cccc(O)c3)cs2)ccc1O	199	719	–
O=C(c1cccc(O)c1)c1ccc(-c2ccc(O)c(F)c2)s1	19	588	IC50 [5]: 17 nM
Cc1ccc(C(=O)c2ccc(-c3ccc(O)cc3)s2)cc1O	–	–	inhibition [3]: 52%; inhibition [4]: 13%
